# Results published in PubChem BioAssay AID493238 (Broad Institute, 2011).
# “And” between values parts separate entries of the source, which are not always exact repeats. Equal entries are not always repeated. The source made the active and inactive calls.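 How the source made its calls: active means VEGF mRNA rise whose fitted curve reaches 40% activation within the highest concentration tested on that sample; inactive means the rest, including effects opposite to expected.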
# System: not listed separately
# Experiment: VEGF mRNA induction in U2OS cells, dose response, orthogonal assay for HIF pathway activator project, cell-based, RT-PCR, dry powder, set 2 (AID 493238)
# Details: U2OS VEGF mRNA induction, RT-PCR; at 38 µM (top of the series)
# How it was run: (§1)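 Test system: human U2OS osteosarcoma cells, endogenous VEGF-A mRNA / Quantity: 2,000 cells/well / Times: 24 h pre-growth at 37 °C, 24 h compound treatment / Signal: TaqMan RT-qPCR, VEGF-A (FAM) with beta-actin (VIC) / Control set: DMSO as negative control / Replication: duplicates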
row,SMILES,activation
1,Cc1ccc(CNC(=O)c2cc(-c3ccccc3)on2)cc1,8.66% (inactive)
2,O=C(NCCN1CCCCC1)c1cc(-c2ccccc2)on1,-5.63% (inactive)
3,Cc1cccc(CNC(=O)c2cc(-c3ccccc3)on2)c1,8.64% (inactive)
4,O=C(c1cc(-c2ccccc2)on1)N1CCc2cccnc21,5.33% (inactive)
5,CN1CCN(C(=O)c2cc(-c3ccccc3)on2)CC1,5.56% (inactive)
6,CN(C)CCNC(=O)c1cc(-c2ccccc2)on1,5.67% (inactive)
7,O=C(NC1Cc2ccccc2C1)c1cc(-c2ccccc2)on1,2.5% (inactive)
8,Cc1cccc(NC(=O)c2cc(-c3ccccc3)on2)n1,16.6% (inactive)
9,O=C(c1cc(-c2ccccc2)on1)N1CCC(CO)CC1,9.68% (inactive)
10,O=C(Nc1nnc(-c2ccccc2)s1)c1cc(-c2ccccc2)on1,-3.69% (inactive)
11,Cn1c(NC(=O)c2cc(-c3ccccc3)on2)nc2ccccc21,-9.2% (inactive)
12,O=C(NCC1CCCCC1)c1cc(-c2ccccc2)on1,-2.71% (inactive)
13,Cc1ccc(NC(=O)c2cc(-c3ccccc3)on2)cn1,4.7% (inactive)
14,O=C(c1cc(-c2ccccc2)on1)N1CCC(N2CCCC2)CC1,13.9% (inactive)
15,O=C(Nc1nc(-c2ccccc2)cs1)c1cc(-c2ccccc2)on1,-5.33% (inactive)
16,O=C(Nc1ccc2ccccc2n1)c1cc(-c2ccccc2)on1,4.54% (inactive)
17,Cc1ccccc1CNC(=O)c1cc(-c2ccccc2)on1,35.3% (inactive)
18,O=C(Nc1cnc2ccccc2c1)c1cc(-c2ccccc2)on1,-1.59% (inactive)
19,O=C(c1cc(-c2ccccc2)on1)N1CCC(N2CCOCC2)CC1,2.34% (inactive)
20,O=C(Nc1nc2ccccc2s1)c1cc(-c2ccccc2)on1,18.7% (inactive)
21,O=C(NCc1ccccc1)c1cc(-c2ccccc2)on1,-10.1% (inactive)
22,O=C(Nc1ncc(-c2ccccc2)o1)c1cc(-c2ccccc2)on1,-1.45% (inactive)

# System: U2OS VEGF mRNA induction, RT-PCR
# Experiment: as above
# Details: not given
# How it was run: as §1
row,SMILES,AC40
1,O=C(NCCCN1CCOCC1)c1cc(-c2ccccc2)on1,23 µM
2,O=C(c1cc(-c2ccccc2)on1)N1CCN(c2ccncc2)CC1,> 38 µM (inactive)
3,CC1CN(Cc2ccc(O)c3ncccc23)CC(C)O1 (configuration not stated),9.15 µM
4,O=C(NC1CCc2ccccc2C1)c1cc(-c2ccccc2)on1 (configuration not stated),> 38 µM (inactive)
5,CC(C)(C)CCNc1nc(-c2ccccn2)nnc1-c1ccccc1,0.768 µM and 0.974 µM
6,c1ccc(-c2nnc(-c3ccccn3)nc2NCCc2ccccn2)cc1,5.54 µM
7,c1ccc(-c2nnc(-c3ccccn3)nc2NCC2CCOCC2)cc1,7.58 µM
8,CCCCNC(=O)c1cc(-c2ccccc2)on1,14.6 µM
9,CN(C)c1nc(-c2ccccn2)nnc1-c1ccccc1,8.23 µM
10,O=C(NCCCCO)c1cc(-c2ccccc2)on1,5.01 µM
11,c1ccc(-c2nnc(-c3ccccn3)nc2NCCCN2CCOCC2)cc1,6.5 µM
12,Cc1ccccc1CNc1nc(-c2ccccn2)nnc1-c1ccccc1,1.02 µM
13,c1ccc(-c2nnc(-c3ccccn3)nc2NCc2ccccn2)cc1,4.53 µM
14,c1ccc(CNc2nc(-c3ccccn3)nnc2-c2ccccc2)cc1,1.6 µM
15,O=C(NCC1CC1)c1cc(-c2ccccc2)on1,17.2 µM
16,Cc1ccc(CNc2nc(-c3ccccn3)nnc2-c2ccccc2)cc1,0.892 µM
17,COc1ccc(CNc2nc(-c3ccccn3)nnc2-c2ccccc2)cc1,1.92 µM
18,OCCCNc1nc(-c2ccccn2)nnc1-c1ccccc1,8.34 µM
19,Cc1cccc(Nc2nc(-c3ccccn3)nnc2-c2ccccc2)n1,2.98 µM
20,c1ccc(-c2nnc(-c3ccccn3)nc2Nc2cnc3ccccc3n2)cc1,1.1 µM
21,c1ccc(-c2cccc(CNc3nc(-c4ccccn4)nnc3-c3ccccc3)c2)cc1,0.601 µM
22,CC(C)(C)CCNC(=O)c1cc(-c2ccccc2)on1,> 38 µM (inactive)

row,SMILES,AC40
1,Cc1ccc(CNc2nc(-c3ccccn3)nnc2-c2ccccc2)cc1C,0.772 µM
2,c1ccc(-c2nnc(-c3ccccn3)nc2N2CCC(c3ccccc3)C2)cc1 (configuration not stated),1.52 µM
3,COc1cccc(CNc2nc(-c3ccccn3)nnc2-c2ccccc2)c1,1.78 µM
4,c1ccc(-c2nnc(-c3ccccn3)nc2NCc2cccnc2)cc1,2.84 µM
5,c1ccc(-c2nnc(-c3ccccn3)nc2N2CCC(N3CCOCC3)CC2)cc1,6.52 µM
6,Cn1c(-c2ccccc2)cnc1NC(=O)c1cc(-c2ccccc2)on1,35.2 µM
7,O=C(Nc1ncc2ccccc2n1)c1cc(-c2ccccc2)on1,36.2 µM
8,CC(C)(C)OC(=O)N1CCN(Cc2ccc(O)c3ncccc23)CC1,10.2 µM
9,c1ccc(-c2nnc(-c3ccccn3)nc2NCC2CC2)cc1,2.4 µM
10,N#CC1(c2ccccc2)CCN(Cc2ccc(O)c3ncccc23)CC1,28.3 µM
11,c1ccc(-c2nnc(-c3ccccn3)nc2NCCN2CCOCC2)cc1,8.15 µM
12,Oc1ccc(CN2CCC(Cc3ccccc3)CC2)c2cccnc12,6.76 µM
13,CC(C)(C)c1ccc(CNc2nc(-c3ccccn3)nnc2-c2ccccc2)cc1,0.397 µM
14,CC(Nc1nc(-c2ccccn2)nnc1-c1ccccc1)c1ccccc1 (configuration not stated),1.37 µM
15,c1ccc(-c2csc(Nc3nc(-c4ccccn4)nnc3-c3ccccc3)n2)cc1,0.597 µM
16,c1ccc(CCNc2nc(-c3ccccn3)nnc2-c2ccccc2)cc1,4.92 µM
17,c1ccc(-c2nnc(-c3ccccn3)nc2N2CCC(C3CCCCC3)C2)cc1 (configuration not stated),0.843 µM
18,c1ccc(-c2nnc(Nc3nc(-c4ccccn4)nnc3-c3ccccc3)s2)cc1,1.3 µM
19,Oc1ccc(CN2CCC3CCCCC3C2)c2cccnc12 (configuration not stated),3.2 µM
20,C[C@@H](Nc1nc(-c2ccccn2)nnc1-c1ccccc1)C1CCCCC1,0.571 µM
21,O=C(NCCCn1ccnc1)c1cc(-c2ccccc2)on1,10.7 µM
22,c1ccc(-c2nnc(-c3ccccn3)nc2Nc2nc3ccccc3s2)cc1,0.51 µM

row,SMILES,AC40
1,c1ccc(-c2cnc(Nc3nc(-c4ccccn4)nnc3-c3ccccc3)s2)cc1,0.4 µM
2,c1ccc(-c2nnc(-c3ccccn3)nc2NCC2CCCCC2)cc1,1.3 µM
3,Oc1ccc(CNC2CCc3ccccc32)c2cccnc12 (configuration not stated),35.1 µM
4,OCC1CCN(c2nc(-c3ccccn3)nnc2-c2ccccc2)CC1,10.5 µM
5,C[C@H](Nc1nc(-c2ccccn2)nnc1-c1ccccc1)C1CCCCC1,1.39 µM
6,OCC1CCN(Cc2ccc(O)c3ncccc23)CC1,3.56 µM
7,Cc1ccc(Nc2nc(-c3ccccn3)nnc2-c2ccccc2)cn1,6.12 µM
8,C=CCNc1nc(-c2ccccn2)nnc1-c1ccccc1,4.47 µM
9,Cn1c(-c2ccccc2)cnc1Nc1nc(-c2ccccn2)nnc1-c1ccccc1,3.33 µM
10,Oc1ccc(CNC2Cc3ccccc3C2)c2cccnc12,10.7 µM
11,O=C(Nc1cn2ccccc2n1)c1cc(-c2ccccc2)on1,18.6 µM
12,O=C(NCCN1CCOCC1)c1cc(-c2ccccc2)on1,28.8 µM
13,Clc1cccc(CNc2nc(-c3ccccn3)nnc2-c2ccccc2)c1,0.87 µM
14,C[C@@H](Nc1nc(-c2ccccn2)nnc1-c1ccccc1)c1ccccc1,2.22 µM
15,Oc1ccc(CN2CCc3ccccc3C2)c2cccnc12,5.31 µM and 5.35 µM
16,Cc1cccc(CNc2nc(-c3ccccn3)nnc2-c2ccccc2)c1,1.45 µM
17,CN1CCN(c2nc(-c3ccccn3)nnc2-c2ccccc2)CC1,5.95 µM
18,c1ccc(-c2ccc(CNc3nc(-c4ccccn4)nnc3-c3ccccc3)cc2)cc1,0.303 µM
19,COc1ccccc1N1CCN(Cc2ccc(O)c3ncccc23)CC1,0.519 µM
20,O=C(NCCCO)c1cc(-c2ccccc2)on1,11.5 µM
21,c1ccc(-c2nnc(-c3ccccn3)nc2N2CCN(c3ccncc3)CC2)cc1,2.12 µM
